# Bioassay records (PubChem BioAssay)
# Wee1 stabilizer – inhibitors of human Wee1 degradation; HeLa Luc-Wee1K328M stability, luciferase luminescence; 100% = proteasome inhibitor MG132 effect; 220,000 compounds, 1.2% hits; P30291; reporter increase, % at 5 µM;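 active = activation above the mean of all tested compounds plus 3 SD, set per screening run, cut at about 8.8% in these data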;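 note: cells exposed to compound for 20 h before luminescence read; 0% = DMSO alone and 100% = MG132 at 30 µM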
# L major viab – inhibitors of Leishmania major promastigote growth | AID 1063 | 200,000 compounds, 9% hits | inhibition, % at 10 µM | Leishmania major promastigotes, resazurin fluorescence viability;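 note: promastigotes grown with compound for 44 hours at 28 °C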
# CHOP inh – blocks CHOP induction under ER stress. CHO-K1 CHOP-promoter luciferase, tunicamycin-induced, 15-18 h. inhibition, % at 10 µM. 220,000 compounds, 3.8% hits;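 active = compounds that reduced the stress-induced luciferase reporter signal by more than about 70% of percent inhibition, limit read from the data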;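 note: 0% = tunicamycin plus vehicle and 100% = wells without tunicamycin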
# PKD1 inh – blocks activity of human protein kinase D1. Q15139. PKD1 kinase fluorescence polarization assay. inhibition, % (concentration not given with the values). 200,000 compounds, 0.056% hits. AID 797
# Target sequence (Q15139 whole entry, looked up): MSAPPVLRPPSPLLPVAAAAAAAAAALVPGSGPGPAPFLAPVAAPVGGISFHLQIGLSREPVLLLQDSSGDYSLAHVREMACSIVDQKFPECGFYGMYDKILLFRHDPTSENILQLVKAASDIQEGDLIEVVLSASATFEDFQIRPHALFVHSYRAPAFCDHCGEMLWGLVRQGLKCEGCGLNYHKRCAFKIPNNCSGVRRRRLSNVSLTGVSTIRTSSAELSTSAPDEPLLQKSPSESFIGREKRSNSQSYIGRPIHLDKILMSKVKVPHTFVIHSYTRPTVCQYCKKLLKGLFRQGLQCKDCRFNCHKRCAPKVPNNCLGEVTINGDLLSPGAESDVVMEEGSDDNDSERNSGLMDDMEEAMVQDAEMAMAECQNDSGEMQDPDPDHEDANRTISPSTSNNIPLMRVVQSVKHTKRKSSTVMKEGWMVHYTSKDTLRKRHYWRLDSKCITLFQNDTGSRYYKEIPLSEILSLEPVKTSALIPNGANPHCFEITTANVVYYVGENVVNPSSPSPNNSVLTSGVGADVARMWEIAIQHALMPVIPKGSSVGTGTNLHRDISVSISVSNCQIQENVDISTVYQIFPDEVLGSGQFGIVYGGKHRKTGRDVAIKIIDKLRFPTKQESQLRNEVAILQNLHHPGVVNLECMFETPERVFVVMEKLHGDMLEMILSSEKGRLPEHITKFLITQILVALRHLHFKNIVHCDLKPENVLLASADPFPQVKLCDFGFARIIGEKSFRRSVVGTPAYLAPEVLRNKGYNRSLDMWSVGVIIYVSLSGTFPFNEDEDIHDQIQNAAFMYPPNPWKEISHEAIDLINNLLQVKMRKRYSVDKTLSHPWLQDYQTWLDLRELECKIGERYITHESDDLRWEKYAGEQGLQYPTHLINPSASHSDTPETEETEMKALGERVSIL
# Arbovirus inh – antivirals against arbovirus infection. inhibition, % at 10 µM. 200,000 compounds, 0.37% hits. arbovirus infection cell-based antiviral screen. AID 1251; in the data active = inhibition above about 30%
# Rad51 HR inh – blocks human Rad51 in homologous recombination; Q06609; hRad51 DNA strand exchange, fluorescence dequenching; inhibition, % at 10 µM; 200,000 compounds, 0.085% hits;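 active = inhibition above 40% at the single screening dose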;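 note: 0% = DMSO control wells and 100% = blanks with heterologous ssDNA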
#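 Read-out basis: percent inhibition relative to plate controls and blanks / Assay system: human Rad51 nucleoprotein filaments preassembled on unlabelled ssDNA / Timing: filaments 15 min 37 °C, then compound 30 min / Control set: per-plate controls and blanks / Technique: fluorescence dequenching at 485/520 nm / Compound: 10 µM final, single point / Also added: Fluorescein- and BHQ1-tagged 47-mer duplex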
# Active calls of the source: *; · = no result shown. An excerpt weighted towards active compounds, which were near 12% of everything screened. Cut-off read from the data, not from the text of the source, unless noted: active = inhibition above about 50%; inactive = the rest.
SMILES,Wee1 stabilizer,L major viab,CHOP inh,PKD1 inh,Arbovirus inh,Rad51 HR inh
O=C(c1ccco1)N1CCN(CCCCOc2cccc3ccccc23)CC1,-3,88*,18,-13,-17,·
O=C(O)[C@H](Cc1ccccc1)NC(=O)N1CCN(c2cccc(C(F)(F)F)c2)CC1,8,·,10,·,·,-7
Cc1cc(C(=O)CN2C(=O)NC3(CCCc4sccc43)C2=O)c(C)n1-c1ccc(Cl)cc1 (stereo not drawn),-3,84*,55,4,15,1
CC(C)NC(=S)N/N=C/c1cc(Br)ccc1O,-1,48,77*,-9,-1,2
Cc1[nH]n(-c2ccccc2)c(=S)c1C=Nc1cccc([N+](=O)[O-])c1,-2,-9,80*,0,1,-4
S=C(Nc1ccccc1Oc1ccccc1)Nc1cccc(Cl)c1Cl,4,14,35,-3,11,-7
O=C(CSc1nc(-c2ccccc2)cc(C(F)(F)F)n1)NCc1cccs1,-1,26,82*,-9,8,5
CCCC(=O)Nc1cccc(S(=O)(=O)N(C)c2ccccc2)c1,1,67*,10,-5,1,4
C=CCN(CC=C)CCOc1cccc2ccccc12,-2,62*,76*,-5,-2,-1
Cc1ccc2c(c1)c1c(n2CC(O)CNC2CCCCC2)CCCC1 (stereo not drawn),0,101*,94*,1,-32,-7
CN(Cc1ccccc1)CC(O)COc1ccc(CNCCc2cccnc2)cc1 (stereo not drawn),1,83*,6,4,-13,·
CCOC(=O)C1CCCN(C(=S)Nc2cccc(Cl)c2)C1 (stereo not drawn),-3,-6,5,-4,4,-2
Fc1ccc(-n2nnc(-c3ccnc4ccccc34)n2)cc1,0,-5,20,-8,8,-3
CCOC(=O)C1CCCN(C(=S)NC2CCCC2)C1 (stereo not drawn),0,-5,11,4,-1,-16
COc1ccc(CCNC(=O)CNC(=O)Cn2ccc3ccccc3c2=O)cc1OC,6,·,17,·,·,-12
Cc1cc(N2C(=O)C3C4C=CC(C4)C3C2=O)ccc1Br (stereo not drawn),-3,2,26,-20,-4,5
CCC1CCCCN1S(=O)(=O)c1ccc2c(c1)CCN2C(=O)C1CCC1 (stereo not drawn),4,20,18,2,-13,3
CCOC(=O)CC(NS(=O)(=O)c1ccc(NC(C)=O)cc1)c1ccc(OCC)cc1 (stereo not drawn),-2,5,15,-6,3,5
CC(C)(C)C(=O)Nc1nnc(CSCc2ccccc2F)s1,3,100*,33,2,8,6
O=C(NC(N1CCOCC1)C(Cl)(Cl)Cl)c1cc([N+](=O)[O-])cc([N+](=O)[O-])c1 (stereo not drawn),0,91*,14,6,5,9
Cc1ccc(OCCCCn2ccnc2)c([N+](=O)[O-])c1,-3,96*,9,-1,-15,3
COCc1cc(=O)n2[nH]c(C(C)(C)C)cc2n1,6,·,8,·,·,-4
NS(=O)(=O)c1ccc(NC(CNS(=O)(=O)c2ccccc2)c2ccccc2)cc1 (stereo not drawn),-2,4,28,-2,7,-20
CCn1c(SCC(=O)Nc2ccc(N3CCOCC3)c(Cl)c2)nnc1-c1ccc(N)cc1,1,73*,20,4,-8,3
CCSc1nnc(N2C(=O)CC(c3ccsc3)C3=C2CC(C)(C)CC3=O)s1 (stereo not drawn),-1,67*,6,-12,0,8
SMILES,Wee1 stabilizer,L major viab,CHOP inh,PKD1 inh,Arbovirus inh,Rad51 HR inh
O=C(O)CCCC[C@@H]1CCSS1,·,·,17,·,·,·
C=CCNC(=O)/C(C#N)=C\c1cc(Cl)c(OCC)c(OC)c1,-1,85*,-3,3,1,3
COc1ccc(C(=O)Nc2ccc(S(=O)(=O)N3CCCCC3C)cc2)c(OC)c1OC (stereo not drawn),-2,61*,58,14,8,1
CCn1c(O)c(N=NC(=O)Cn2ccc(C(F)(F)F)n2)c2ccccc21,3,67*,27,5,5,-8
CC(C)CNC(=O)c1ccccc1NC(=O)c1ccc(CSc2ccccc2)cc1,-1,11,31,0,10,9
O=C(CCl)N=c1sccn1Cc1ccccc1Cl,0,·,-45,·,·,-1
CCOC(=O)c1ccc(N2C(=O)CC(N3CCC(Nc4ccc(F)cc4)CC3)C2=O)cc1 (stereo not drawn),-1,4,84*,4,6,-6
Cc1ccc(NC(=O)CSc2ncnc3ccccc23)cc1S(=O)(=O)N1CCCCCC1,-3,14,70*,1,5,1
C/C(=N\N(Cc1ccccc1)c1ccccc1)c1cccnc1,-1,17,25,-3,-31,-5
COCCN(C)C(=O)CC1C(=O)NCCN1CC(c1ccccc1)c1ccccc1 (stereo not drawn),1,-7,1,-4,5,13
CC(NC(=O)C(=O)N/N=C\c1cccc([N+](=O)[O-])c1)c1ccccc1 (stereo not drawn),-1,-5,14,8,4,-3
COc1ccc([N+](=O)[O-])cc1C(=O)Nc1ccc(OCC(=O)N2CCOCC2)cc1,-1,-6,-14,-13,-4,2
CCCCCc1ccc(OCCCC[n+]2ccc(C)cc2)c(CCCCC)c1,-1,100*,75*,11,-34,-4
O=C(Nc1ccc(Cl)cn1)Nc1ccccc1Cl,1,-1,37,1,-7,-5
Cc1ccc(F)c(C2C3C=CCC(c4cccc(-c5ccc(N(C)C)cc5)c4)C3C(=O)N2Cc2ccccc2)c1 (stereo not drawn),·,·,-6,·,·,8
Cc1ccc(N=C2NC(=O)S/C2=C\c2ccco2)cc1,2,0,100*,-7,-17,0
CN(C)N1C(N)=C(C#N)C(c2ccsc2)C2=C1CC(C)(C)CC2=O (stereo not drawn),3,1,1,-9,7,4
COCCn1c(-c2ccc(OC)cc2)nc2oc3cc(OC)ccc3c(=O)c2c1=O,2,55*,10,-8,-5,6
COc1cc(/C=C(\NC(=O)c2ccccc2)C(=O)N2CC3CC(C2)c2cccc(=O)n2C3)cc(OC)c1OC (stereo not drawn),-1,·,29,·,·,·
Cc1cc(C)c(C)c(C(=O)CSc2nnc(-c3ccc4[nH]c(C)c(C)c4c3)o2)c1C,3,42,71*,-2,-26,-8
CCc1ccc(CNCc2ccc(OCC(O)CN(C)Cc3ccccc3)cc2)nc1 (stereo not drawn),1,85*,27,-5,-20,13
CCN1CCN(c2ccc(NC(=O)c3ccc4c(c3)[nH]c(=O)n4Cc3ccc(OC)cc3)cc2)CC1,3,-6,15,2,-3,5
N#CC1=C(N)N2C(=C(C#N)C1c1ccccc1)Sc1ccccc12 (stereo not drawn),-1,0,-25,8,-9,-14
CCOC(=O)c1ccc(NC(=S)NCc2cccnc2)cc1,0,5,4,-1,4,12
